Results: ChEMBL document CHEMBL1121836, “Effect of structural change on acute toxicity and antiinflammatory activity in a series of imidazothiazoles and thiazolobenzimidazoles” (J Med Chem, 1981)
“And” between values parts separate entries of the source, which are not always exact repeats. Equal entries are not always repeated.

Tests used:
[1] = Compound was evaluated for the toxicity in mice; format: organism-based; details: mouse, in vivo
Mus musculus [2] = experiment: Compound was evaluated for the percent reduction of carrageenan induced edema in mice at dose of 30 mg/kg; format: functional
Mus musculus [3] = experiment: Compound was evaluated for the percent reduction of carrageenan induced edema in mice at dose of 50 mg/kg; format: functional
Mus musculus [4] = experiment: Compound was evaluated for the percent reduction of carrageenan induced edema in mice at dose of 40 mg/kg; format: functional
Mus musculus [5] = experiment: Compound was evaluated for the percent reduction of carrageenan induced edema in mice at dose of 150 mg/kg; format: functional
Mus musculus [6] = experiment: Compound was evaluated for the percent reduction of carrageenan induced edema in mice at dose of 75 mg/kg; format: functional
Mus musculus [7] = experiment: Compound was evaluated for the percent reduction of carrageenan induced edema in mice at dose of 200 mg/kg; format: functional
Mus musculus [8] = experiment: Compound was evaluated for the percent reduction of carrageenan induced edema in mice at dose of 25 mg/kg; format: functional
Mus musculus [9] = experiment: Compound was evaluated for the percent reduction of carrageenan induced edema in mice at dose of 10 mg/kg; format: functional
Mus musculus [10] = experiment: Compound was evaluated for the percent reduction of carrageenan induced edema in mice at dose of 3 mg/kg; format: functional
Rattus norvegicus [11] = experiment: Compound was evaluated in the developed adjuvant arthritis assay at a dose of 10 mg/kg for the percent reduction of carrageenan induced edema (LHF) on 21st day; format: functional
How it was run: (§1)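 Rats received 0.1 mL heat-killed Mycobacterium tuberculosis suspension (3.5 mg/mL) into the left hind footpad on day 1. On day 20, animals with developed arthritis (all four paws swollen, tail and ears involved) were used. Oral gavage in 0.25% methylcellulose (0.005 mL/g) on days 20 and 22. Hind paw volumes were recorded daily on days 20–23. Mean group volume is expressed as percent change from day 20.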

Rattus norvegicus [12] = experiment: Compound was evaluated in the developed adjuvant arthritis assay at a dose of 10 mg/kg for the percent reduction of carrageenan induced edema (LHF) on 22nd day; format: functional; how it was run: as §1
Rattus norvegicus [13] = experiment: Compound was evaluated in the developed adjuvant arthritis assay at a dose of 10 mg/kg for the percent reduction of carrageenan induced edema (LHF) on 23rd day; format: functional; how it was run: as §1
Mus musculus [14] = experiment: Percent analgesia in phenylquinone writhing assay at 10 mg/kg; format: functional
How it was run: (§2)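 Groups of 10 male mice were dosed orally with compound dissolved or suspended in 0.25% methylcellulose (0.25 mL per mouse). After the designated interval they were challenged ip with 0.25 mL of 0.02% phenylquinone in aqueous ethanol (95:5). Read-out is the percentage of mice protected from writhing.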

Mus musculus [15] = experiment: Percent analgesia in phenylquinone writhing assay at 100 mg/kg; format: functional; how it was run: as §2
Mus musculus [16] = experiment: Percent analgesia in phenylquinone writhing assay at 30 mg/kg; format: functional; how it was run: as §2
Mus musculus [17] = species: Mus musculus; experiment: Dose giving one-half of average maximal [40%] response in carrageenan assay; format: functional
Mus musculus [18] = species: Mus musculus; experiment: Dose giving one-half of average maximal [40%] response in phenylquinone writhing assay; format: functional
Mus musculus [19] = experiment: Compound was evaluated for the percent reduction of carrageenan induced edema in mice at dose of 100 mg/kg; format: functional
Mus musculus [20] = species: Mus musculus; experiment: Neurotoxic dose that causes minimal recognizable neurotoxicity in 50% of animals tested; format: functional
How it was run: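 Mice dosed orally or intraperitoneally; neurotoxicity scored on five end points, including a positional sense test in which a hind leg lowered over a table edge should be quickly lifted back to a normal position. NTD50 is the dose giving minimal recognizable neurotoxicity in 50% of animals tested.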

Rattus norvegicus [21] = experiment: Compound was evaluated in the developed adjuvant arthritis assay at a dose of 100 mg/kg for the percent reduction of carrageenan induced edema (LHF) on 21st day; format: functional; how it was run: as §1
Rattus norvegicus [22] = experiment: Compound was evaluated in the developed adjuvant arthritis assay at a dose of 100 mg/kg for the percent reduction of carrageenan induced edema (LHF) on 22nd day; format: functional; how it was run: as §1
Rattus norvegicus [23] = experiment: Compound was evaluated in the developed adjuvant arthritis assay at a dose of 100 mg/kg for the percent reduction of carrageenan induced edema (LHF) on 23rd day; format: functional; how it was run: as §1
Rattus norvegicus [24] = experiment: Compound was evaluated in the developed adjuvant arthritis assay at a dose of 30 mg/kg for the percent reduction of carrageenan induced edema (LHF) on 21st day; format: functional; how it was run: as §1
Rattus norvegicus [25] = experiment: Compound was evaluated in the developed adjuvant arthritis assay at a dose of 30 mg/kg for the percent reduction of carrageenan induced edema (LHF) on 22nd day; format: functional; how it was run: as §1
Rattus norvegicus [26] = experiment: Compound was evaluated in the developed adjuvant arthritis assay at a dose of 30 mg/kg for the percent reduction of carrageenan induced edema (LHF) on 23rd day; format: functional; how it was run: as §1
Rattus norvegicus [27] = experiment: Compound was evaluated in the developed adjuvant arthritis assay at a dose of 300 mg/kg for the percent reduction of carrageenan induced edema (LHF) on 21st day; format: functional; how it was run: as §1
Rattus norvegicus [28] = experiment: Compound was evaluated in the developed adjuvant arthritis assay at a dose of 300 mg/kg for the percent reduction of carrageenan induced edema (LHF) on 22nd day; format: functional; how it was run: as §1
Rattus norvegicus [29] = experiment: Compound was evaluated in the developed adjuvant arthritis assay at a dose of 300 mg/kg for the percent reduction of carrageenan induced edema (LHF) on 23rd day; format: functional; how it was run: as §1
Rattus norvegicus [30] = species: Rattus norvegicus; experiment: Ulcerogenic dose that produced gastric lesions, ulcers and/or hemorrhage in 50% of the animals tested; format: functional, Stomach
How it was run: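 Ten male Sprague–Dawley rats (ca. 160 g) were fasted 24 h with water available, then dosed po with compound or vehicle. At 4 h they were killed with CO2, and stomachs were opened along the greater curvature. A nonbiased observer scored ulcers, pitting or hemorrhagic spots. UD50 (lesions in 50% of animals) was determined by Litchfield–Wilcoxon.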

[31] = Lethal dose evaluated in NPP assay; format: toxicity, organism-based; details: mouse, in vivo

Question: With `CC1=C(C(=O)Nc2c(Br)cccc2Br)SC2=NCCN21` as the compound, how does the LD50 [1] read?
Answer: Its LD50 is 40 mg/kg.

Question: And the Reduction (Mus musculus [2])?
Answer: The Reduction was 0%.

Question: For `CCOC(=O)C1=C(C)N2CCN=C2S1`, which LD50 [1] is on record?
Answer: The LD50 was 180 mg/kg.

Question: What about the Reduction (Mus musculus [3]) of the same compound?
Answer: Its Reduction is 2%.

Question: With `Cc1cc(C)c(NC(=O)C2=C(c3ccccc3)N3CCN=C3S2)c(C)c1` as the compound, how does the LD50 [1] read?
Answer: The LD50 was 80 mg/kg.

Question: What about the Reduction (Mus musculus [3]) of the same compound?
Answer: The Reduction was 23%.

Question: Which LD50 [1] does the source give for `CC1(C)CN2C(c3ccccc3)=CSC2=N1` here?
Answer: Its LD50 is 60 mg/kg.

Question: What about the Reduction (Mus musculus [4]) of the same compound?
Answer: The Reduction was 0%.

Question: For `CCOC(=O)Cc1ccc(C2=CSC3=NCCN23)cc1`, which LD50 [1] is on record?
Answer: The LD50 was 180 mg/kg.

Question: What about the Reduction (Mus musculus [5]) of the same compound?
Answer: Its Reduction is 0%.

Question: What does the source list for `CC1=C(C(=O)Nc2ccccc2F)SC2=NCCN21`?
Answer: LD50 [1]: 100 mg/kg; Reduction (Mus musculus [6]): 15%

Question: With `CS(=O)(=O)CC1=CSC2=NCCN12` as the compound, how does the Reduction (Mus musculus [7]) read?
Answer: The Reduction was 11%.

Question: With `CC1=C(C(=O)Nc2c(Cl)cccc2Cl)SC2=NCCN21` as the compound, how does the LD50 [1] read?
Answer: The LD50 was 60 mg/kg.

Question: For `OC1(C(F)(F)F)CSC2=NC3CCCCC3N21` (configuration not stated), which Reduction (Mus musculus [7]) is on record?
Answer: Its Reduction is 18%.

Question: Which Reduction (Mus musculus [7]; 200 mg/kg) does the source give for `CC1(C)SC2=NC3CCCCC3N2C1(O)c1ccccc1` (configuration not stated) here?
Answer: The Reduction was 15% and 30%.

Question: Which LD50 [1] does the source give for `c1ccc(C2=C(c3ccccc3)N3CCN=C3S2)cc1` here?
Answer: Its LD50 is 40 mg/kg.

Question: What about the Reduction (Mus musculus [8]) of the same compound?
Answer: The Reduction was 14%.

Question: What does the source list for `CC1=C(C(=O)Nc2cccc(C(F)(F)F)c2)SC2=NCCN21`?
Answer: LD50 [1]: 240 mg/kg; Reduction (Mus musculus [7]): 36%

Question: Which Reduction (Mus musculus [9]) does the source give for `CC1(O)CSC2=NC3CCCCC3N21` (configuration not stated) here?
Answer: The Reduction was 15%.

Question: And the Reduction (Mus musculus [8])?
Answer: Its Reduction is 7%.

Question: What about the Reduction (Mus musculus [2]) of the same compound?
Answer: The Reduction was 7%.

Question: And the Reduction (Mus musculus [10])?
Answer: Its Reduction is 10%.

Question: And the Reduction (Mus musculus [3])?
Answer: Its Reduction is 45%.

Question: What about the Reduction (Rattus norvegicus [11]) of the same compound?
Answer: The Reduction was 3%.

Question: What about the Reduction (Rattus norvegicus [12]) of the same compound?
Answer: The Reduction was 2%.

Question: And the Reduction (Rattus norvegicus [13])?
Answer: Its Reduction is 11%.

Question: Which results are given for `CS(=O)(=O)C1=C(c2ccccc2)N2CCN=C2S1`?
Answer: Analgesia (Mus musculus [14]): 10%; Analgesia (Mus musculus [15]): 90%; Analgesia (Mus musculus [16]): 60%; ED50 (Mus musculus [17]): 30 mg/kg; ED50 (Mus musculus [18]): 30 mg/kg; LD50 [1]: > 300 mg/kg; Reduction (Mus musculus [9]): 33%; Reduction (Mus musculus [7]): 43%; Reduction (Mus musculus [19]): 30%; NTD50 (Mus musculus [20]): 690 mg/kg; Reduction (Mus musculus [2]): 26%; Reduction (Mus musculus [10]): 15%; Reduction (Rattus norvegicus [21]): 11%; Reduction (Rattus norvegicus [22]): 26%; Reduction (Rattus norvegicus [23]): 16%; Reduction (Rattus norvegicus [24]): 10%; Reduction (Rattus norvegicus [25]): 15%; Reduction (Rattus norvegicus [26]): 7%; Reduction (Rattus norvegicus [27]): 10%; Reduction (Rattus norvegicus [28]): 19%; Reduction (Rattus norvegicus [29]): 17%; UD50 (Rattus norvegicus [30]): >100 mg/kg; LD50 [31]: > 1000 mg/kg

Question: For `CC1(C)CN2C(CS(=O)(=O)c3ccccc3)=CSC2=N1`, which Reduction (Mus musculus [7]) is on record?
Answer: Its Reduction is 5%.
